Measurements: ChEMBL document CHEMBL3994637, “Broad spectrum anti-infective properties of benzisothiazolones and the parallels in their anti-bacterial and anti-fungal effects” (Bioorg Med Chem Lett, 2017)
Values after ≈ are worked out from the molar mass of the structure shown.

What was measured:
Assay type in all cases: functional
[1] = system: Sporothrix schenckii; experiment: Anti-fungal activity against Sporothrix schenckii after 48 hrs by broth microdilution method
[2] = system: Cryptococcus neoformans; experiment: Anti-fungal activity against Cryptococcus neoformans after 48 hrs by broth microdilution method
[3] = system: Aspergillus fumigatus; experiment: Anti-fungal activity against Aspergillus fumigatus after 48 hrs by broth microdilution method
[4] = system: Candida parapsilosis; experiment: Anti-fungal activity against Candida parapsilosis ATCC 22019 after 48 hrs by broth microdilution method; details: Lodderomyces parapsilosis, ATCC 22019, 48 h
[5] = system: Candida albicans; experiment: Anti-fungal activity against Candida albicans after 48 hrs by broth microdilution method
[6] = system: Trichophyton mentagrophytes; experiment: Anti-fungal activity against Trichophyton mentagrophytes after 48 hrs by broth microdilution method
[7] = system: Staphylococcus aureus; experiment: Antibacterial activity against methicillin-resistant Staphylococcus aureus ATCC 700699 by broth microdilution method; details: Mu50
[8] = system: Klebsiella pneumoniae; experiment: Antibacterial activity against Klebsiella pneumoniae ATCC 27736 by broth microdilution method
Outline: (§1)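 Bacteria were tested by the NCCLS method in Mueller Hinton broth, with gentamicin and norfloxacin as reference drugs.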

[9] = system: Staphylococcus aureus; experiment: Antibacterial activity against Staphylococcus aureus ATCC 25923 by broth microdilution method
[10] = system: Pseudomonas aeruginosa; experiment: Antibacterial activity against Pseudomonas aeruginosa ATCC BAA-427 by broth microdilution method; outline: as §1
[11] = system: Escherichia coli; experiment: Antibacterial activity against Escherichia coli ATCC 9637 by broth microdilution method; details: W; outline: as §1
[12] = system: Staphylococcus aureus; experiment: Antibacterial activity against Staphylococcus aureus ATCC 29213 by broth microdilution method
[13] = system: Plasmodium falciparum; experiment: Antimalarial activity against chloroquine-sensitive Plasmodium falciparum 3D7 after 72 hrs by SYBR Green-1 staining based fluorescence assay; details: 3D7, 72 h

Compound	MIC [1] [µg/mL]	MIC [2] [µg/mL]	MIC [3] [µg/mL]	MIC [4] [µg/mL]	MIC [5] [µg/mL]	MIC [6] [µg/mL]	IC50 [1] [µg/mL]	IC50 [7] [µg/mL]	MIC [7] [µg/mL]	IC50 [8] [µg/mL]	MIC [8] [µg/mL]	IC50 [9] [µg/mL]	MIC [9] [µg/mL]	IC50 [10] [µg/mL]	MIC [10] [µg/mL]	IC50 [11] [µg/mL]	MIC [11] [µg/mL]	IC50 [12] [µg/mL]	MIC [12] [µg/mL]	IC50 [13] [nM]	further results
OC(Cn1cncn1)(Cn1cncn1)c1ccc(F)cc1F [FLUCONAZOLE]	2 (≈ 6.53 µM)	2 (≈ 6.53 µM)	> 32	2 (≈ 6.53 µM)	1 (≈ 3.27 µM)	> 32															
CC(=O)Nc1ccccc1-n1sc2ccccc2c1=O	> 50	> 50	> 50	> 50	> 50	> 50	> 50	> 50	> 50	> 50	> 50	> 50	> 50	> 50	> 50	> 50	> 50	> 50	> 50	> 2000	IC50 [2]: > 50 µg/mL; IC50 [3]: > 50 µg/mL; IC50 [4]: > 50 µg/mL; IC50 [5]: > 50 µg/mL; IC50 [6]: > 50 µg/mL
O=c1c2ccccc2sn1-c1ccccc1-n1sc2ccccc2c1=O	> 50	14.4 (≈ 38.3 µM)	> 50	17.1 (≈ 45.4 µM)	25 (≈ 66.4 µM)	13.6 (≈ 36.1 µM)	> 50	4.7 (≈ 12.5 µM)	10.2 (≈ 27.1 µM)	> 50	> 50	10 (≈ 26.6 µM)	18 (≈ 47.8 µM)	> 50	> 50	> 50	> 50	6.3 (≈ 16.7 µM)	6.5 (≈ 17.3 µM)	> 2000	IC50 [2]: 13.7 µg/mL (≈ 36.4 µM); IC50 [3]: > 50 µg/mL; IC50 [4]: 15.2 µg/mL (≈ 40.4 µM); IC50 [5]: 14.2 µg/mL (≈ 37.7 µM); IC50 [6]: 12.5 µg/mL (≈ 33.2 µM)
COC(=O)[C@H](C)NC(=O)[C@H](C)n1sc2ccccc2c1=O	> 50	> 50	> 50	> 50	> 50	> 50	> 50	3.6 (≈ 11.7 µM)	7.5 (≈ 24.3 µM)	> 50	> 50	3.6 (≈ 11.7 µM)	7.5 (≈ 24.3 µM)	> 50	> 50	> 50	> 50	3.5 (≈ 11.4 µM)	5.6 (≈ 18.2 µM)	> 2000	IC50 [2]: > 50 µg/mL; IC50 [3]: > 50 µg/mL; IC50 [4]: > 50 µg/mL; IC50 [5]: > 50 µg/mL; IC50 [6]: > 50 µg/mL
GENTAMICIN									> 50		0.78		6.25		> 50		6.25		0.78		
CC(Cn1sc2ccccc2c1=O)n1sc2ccccc2c1=O (stereo unspecified)	6.6 (≈ 19.3 µM)	1.67 (≈ 4.88 µM)	12.5 (≈ 36.5 µM)	> 50	3.1 (≈ 9.05 µM)	4.3 (≈ 12.6 µM)	3.7 (≈ 10.8 µM)	1.5 (≈ 4.38 µM)	2.6 (≈ 7.59 µM)	> 50	> 50	6.1 (≈ 17.8 µM)	12.4 (≈ 36.2 µM)	> 50	> 50	> 50	> 50	2 (≈ 5.84 µM)	4.1 (≈ 12 µM)	> 2000	IC50 [2]: 1.61 µg/mL (≈ 4.7 µM); IC50 [4]: > 50 µg/mL; IC50 [5]: 2.2 µg/mL (≈ 6.42 µM)
C[C@@H]1[C@H](O)[C@@H](C)/C=C/C=C/C=C/C=C/C=C/C=C/C=C/[C@H](O[C@@H]2O[C@H](C)[C@@H](O)[C@H](N)[C@@H]2O)C[C@@H]2O[C@](O)(C[C@@H](O)C[C@@H](O)[C@H](O)CC[C@@H](O)C[C@@H](O)CC(=O)O[C@H]1C)C[C@H](O)[C@H]2C(=O)O [AMPHOTERICIN B]	0.25 (≈ 0.271 µM)	0.125 (≈ 0.135 µM)	0.5 (≈ 0.541 µM)	0.016 (≈ 0.0173 µM)	0.016 (≈ 0.0173 µM)	0.25 (≈ 0.271 µM)															
O=c1c2ccccc2sn1C1CCCCC1n1sc2ccccc2c1=O (stereo unspecified)	> 50	> 50	> 50	> 50	> 50	> 50	> 50	1.4 (≈ 3.66 µM)	2.3 (≈ 6.01 µM)	> 50	> 50	3.2 (≈ 8.37 µM)	3.4 (≈ 8.89 µM)	> 50	> 50	> 50	> 50	2.5 (≈ 6.54 µM)	3.7 (≈ 9.67 µM)	> 2000	IC50 [2]: > 50 µg/mL; IC50 [3]: > 50 µg/mL; IC50 [4]: > 50 µg/mL; IC50 [5]: > 50 µg/mL; IC50 [6]: > 50 µg/mL
COC(=O)[C@H](C)n1sc2ccccc2c1=O	12.2 (≈ 51.4 µM)	2 (≈ 8.43 µM)	25 (≈ 105 µM)	12.5 (≈ 52.7 µM)	2.7 (≈ 11.4 µM)	12 (≈ 50.6 µM)	2.9 (≈ 12.2 µM)	0.84 (≈ 3.54 µM)	0.87 (≈ 3.67 µM)	> 50	> 50	2 (≈ 8.43 µM)	3 (≈ 12.6 µM)	> 50	> 50	> 50	> 50	6.4 (≈ 27 µM)	8.4 (≈ 35.4 µM)	> 2000	IC50 [2]: 1.4 µg/mL (≈ 5.9 µM); IC50 [5]: 1.9 µg/mL (≈ 8.01 µM); IC50 [6]: 11.4 µg/mL (≈ 48 µM)
O=c1c2ccccc2sn1CCn1sc2ccccc2c1=O	3.5 (≈ 10.7 µM)	2.2 (≈ 6.7 µM)	12.5 (≈ 38.1 µM)	> 50	1.54 (≈ 4.69 µM)	2.9 (≈ 8.83 µM)	2.3 (≈ 7 µM)	0.4 (≈ 1.22 µM)	0.9 (≈ 2.74 µM)	> 50	> 50	4.1 (≈ 12.5 µM)	16.7 (≈ 50.8 µM)	> 50	> 50	> 50	> 50	0.3 (≈ 0.913 µM)	0.4 (≈ 1.22 µM)	> 2000	IC50 [2]: 1.4 µg/mL (≈ 4.26 µM); IC50 [4]: > 50 µg/mL; IC50 [5]: 1.51 µg/mL (≈ 4.6 µM)
COC(=O)[C@@H](NC(=O)[C@H](C(C)C)n1sc2ccccc2c1=O)C(C)C	> 50	> 50	> 50	> 50	> 50	> 50	> 50	> 50	> 50	> 50	> 50	> 50	> 50	> 50	> 50	> 50	> 50	> 50	> 50	> 2000	IC50 [2]: > 50 µg/mL; IC50 [3]: > 50 µg/mL; IC50 [4]: > 50 µg/mL; IC50 [5]: > 50 µg/mL; IC50 [6]: > 50 µg/mL
O=c1c2ccccc2sn1Cc1ccc2c(c1)OCO2	0.5 (≈ 1.75 µM)	0.8 (≈ 2.8 µM)	1.7 (≈ 5.96 µM)	> 50	0.7 (≈ 2.45 µM)	1.5 (≈ 5.26 µM)	0.3 (≈ 1.05 µM)	0.6 (≈ 2.1 µM)	1 (≈ 3.5 µM)	> 50	> 50	2.2 (≈ 7.71 µM)	2.6 (≈ 9.11 µM)	> 50	> 50	> 50	> 50	1.9 (≈ 6.66 µM)	2.5 (≈ 8.76 µM)	> 2000	IC50 [2]: 0.8 µg/mL (≈ 2.8 µM); IC50 [3]: 1.5 µg/mL (≈ 5.26 µM); IC50 [5]: 0.56 µg/mL (≈ 1.96 µM)
CCn1cc(C(=O)O)c(=O)c2cc(F)c(N3CCNCC3)cc21 [NORFLOXACIN]									> 50		0.78 (≈ 2.44 µM)		0.39 (≈ 1.22 µM)		> 50		0.39 (≈ 1.22 µM)		0.78 (≈ 2.44 µM)		
COC(=O)[C@H](c1ccccc1)n1sc2ccccc2c1=O	> 50	> 50	> 50	> 50	> 50	> 50	> 50	2.6 (≈ 8.69 µM)	4.2 (≈ 14 µM)	> 50	> 50	1.1 (≈ 3.67 µM)	1.5 (≈ 5.01 µM)	> 50	> 50	> 50	> 50	13.5 (≈ 45.1 µM)	18.7 (≈ 62.5 µM)	> 2000	IC50 [2]: > 50 µg/mL; IC50 [3]: > 50 µg/mL; IC50 [4]: > 50 µg/mL; IC50 [5]: > 50 µg/mL; IC50 [6]: > 50 µg/mL
CC[C@H](C)[C@@H](C(=O)OC)n1sc2ccccc2c1=O	18.2 (≈ 65.1 µM)	8.3 (≈ 29.7 µM)	12.5 (≈ 44.7 µM)	4.5 (≈ 16.1 µM)	2.5 (≈ 8.95 µM)	> 50	4.7 (≈ 16.8 µM)	0.43 (≈ 1.54 µM)	0.89 (≈ 3.19 µM)	> 50	> 50	2 (≈ 7.16 µM)	4.2 (≈ 15 µM)	> 50	> 50	> 50	> 50	2.1 (≈ 7.52 µM)	4.3 (≈ 15.4 µM)	> 2000	IC50 [2]: 7.3 µg/mL (≈ 26.1 µM); IC50 [4]: 3.1 µg/mL (≈ 11.1 µM); IC50 [5]: 1.6 µg/mL (≈ 5.73 µM); IC50 [6]: > 50 µg/mL
CC(C)Cn1sc2ccccc2c1=O	1.4 (≈ 6.75 µM)	0.4 (≈ 1.93 µM)	2.6 (≈ 12.5 µM)	1.1 (≈ 5.31 µM)	0.6 (≈ 2.89 µM)	> 50		4.7 (≈ 22.7 µM)	5.2 (≈ 25.1 µM)	> 50	> 50	10.6 (≈ 51.1 µM)	15.4 (≈ 74.3 µM)	> 50	> 50	> 50	> 50	6.3 (≈ 30.4 µM)	9.8 (≈ 47.3 µM)	> 2000	IC50 [3]: 1.3 µg/mL (≈ 6.27 µM); IC50 [4]: 1 µg/mL (≈ 4.82 µM); IC50 [6]: > 50 µg/mL
O=c1c2ccccc2sn1C1CCCCC1	0.6 (≈ 2.57 µM)	1.3 (≈ 5.57 µM)	3.7 (≈ 15.9 µM)	0.9 (≈ 3.86 µM)	0.5 (≈ 2.14 µM)	1 (≈ 4.29 µM)	0.4 (≈ 1.71 µM)	1 (≈ 4.29 µM)	2.5 (≈ 10.7 µM)	> 50	> 50	6.8 (≈ 29.1 µM)	9.8 (≈ 42 µM)	> 50	> 50	> 50	> 50	4.6 (≈ 19.7 µM)	7.1 (≈ 30.4 µM)	> 2000	IC50 [2]: 1 µg/mL (≈ 4.29 µM); IC50 [3]: 0.4 µg/mL (≈ 1.71 µM); IC50 [4]: 0.7 µg/mL (≈ 3 µM); IC50 [6]: 0.7 µg/mL (≈ 3 µM)
